Assay results pooled from the literature.
Target: Angiopoietin-1 receptor (TEK, Homo sapiens, UniProt Q02763)

Compound | test | conditions | remaining binding
Cc1nc(N2CC[C@@H](O)C2)ncc1-c1cc(C(F)(F)F)cc2[nH]ncc12 | cell-free assay, competition with immobilised ligand | 1 µM | 100%
CNC(=O)[C@@H]1CC[C@@H](n2c(-c3ccc4cnccc4c3)nc3ccc(C(=O)NCc4cccc(C(N)=O)c4)cc32)C1 | binding, competition with immobilised ligand | 1 µM | 100%
O=C(NCc1ncc(C(F)(F)F)cc1Cl)c1ccc2c(c1)C1(CCS(=O)(=O)CC1)[C@H](C1CC1)N2S(=O)(=O)c1ccc(F)cc1 | cell-free assay, competition with immobilised ligand | 1 µM | 100%
Cc1cnc(Nc2ccc(C(=O)N3CCC(N4CCCC4)CC3)cc2)nc1-c1cc2ccccc2s1 | binding, competition with immobilised ligand | 1 µM | 11%
CN(C)c1nccc(-c2cnn3ncccc23)n1 | binding | 1 µM | 100%
O=C(c1ccc(Nc2ncc(Cl)c(-c3ccc(Cl)s3)n2)cc1)N1CCC(N2CCCC2)CC1 | binding, competition with immobilised ligand | 1 µM | 23%
N#Cc1ccccc1CSc1nnc2c(n1)[nH]c1ccccc12 | binding, competition with immobilised ligand | 10 µM | 100%
C=CC(=O)N1CCC(C(=O)NCC(=O)N2CCN(c3nc(-c4cnc(N)nc4C(F)F)nc(N4CCOCC4)n3)CC2)CC1 | binding, competition with immobilised ligand | 1 µM | 97%
C[C@@H]1CN(c2ccc3ncc(-c4ccc5[nH]nc(C6CC6)c5c4)n3n2)C[C@H](C)O1 | binding, competition with immobilised ligand | 0.5 µM | 100%
COc1cnc(Nc2cccc(S(N)(=O)=O)c2)nc1N1CCN(c2ccccc2)CC1 | binding, competition with immobilised ligand | 1 µM | 100%
CN(C)c1ncc(F)c(-c2cnn3ncccc23)n1 | binding | 1 µM | 100%
O=C(Nc1c[nH]nc1C(=O)NC1CCNCC1)c1cc(F)cc(F)c1 | binding, competition with immobilised ligand | 1 µM | 94%
CC(=O)C1=C(C)N(c2cccc(C(F)(F)F)c2)C(=O)N[C@@H]1c1ccc(C#N)nc1 | cell-free assay, competition with immobilised ligand | 1 µM | 100%
C[C@@H]1CCN(c2nccc(-c3cnn4ncccc34)n2)C1 | binding | 1 µM | 77%
C[C@@H]1CN(c2cc(-c3n[nH]c4ccc(OC5(C)CC5)cc34)ncn2)C[C@H](C)O1 | cell-free assay, competition with immobilised ligand | 0.1 µM | 100%
COc1ncc2cc3ccccc3nc2c1C#N | cell-free assay, competition with immobilised ligand | 5 µM | 88%
C[C@@H]1CN(c2cc(-c3nn(C)c4ccc(OC5(C)CC5)cc34)ncn2)C[C@H](C)O1 | cell-free assay, competition with immobilised ligand | 1 µM | 94%
CN(c1nccc(-c2cnn3ncccc23)n1)C1CC1 | binding | 1 µM | 100%
O=C(c1ccc(Nc2nccc(-c3cc4ccccc4s3)n2)cc1)N1CCC(N2CCCC2)CC1 | binding, competition with immobilised ligand | 1 µM | 31%
O=C(NCCCC1CCCCC1)c1ccc(CNC(=O)c2cnn(-c3ccccc3)c2C(F)(F)F)cc1 | cell-free assay, competition with immobilised ligand | 0.1 µM | 100%
COc1ccnn2ncc(-c3ccnc(N(C)C)n3)c12 | binding | 1 µM | 100%
CNC(=O)c1ccc(Nc2ncc(C(F)(F)F)c(NCc3nccnc3N(C)S(C)(=O)=O)n2)cc1 | cell-free assay, competition with immobilised ligand | 0.1 µM | 69%
N[C@H]1CCN(c2nccc(-c3cnn4ncccc34)n2)C1 | binding | 1 µM | 84%
CCN1CCN(Cc2ccc(C(=O)Nc3ccc(C)c(Oc4ccc5c(c4)CC(=O)N5)c3)cc2C(F)(F)F)CC1 | binding, competition with immobilised ligand | 1 µM | 100%
c1cncc(-c2cccc(Nc3nccc(NC4CCCCC4)n3)c2)c1 | binding, competition with immobilised ligand | 10 µM | 38%
